Source: ChEMBL document CHEMBL3421540, “Ensemble-based virtual screening for cannabinoid-like potentiators of the human glycine receptor α1 for the treatment of pain” (J Med Chem, 2015)
Activity calls are given as the source filed them. No cut-off for these calls is given here.

How the values were obtained:
Assay type in all cases: cell-based
[1] = target: T1, Glycine receptor subunit alpha-1 (Homo sapiens) (UniProt P23415); assay: Potentiation of human GlyR-alpha1 expressed in Xenopus laevis oocytes assessed as induction of glycine-activated currents at 10 uM after 1 to 4 days by two-electrode voltage clamp assay relative to control
T1 sequence (whole entry): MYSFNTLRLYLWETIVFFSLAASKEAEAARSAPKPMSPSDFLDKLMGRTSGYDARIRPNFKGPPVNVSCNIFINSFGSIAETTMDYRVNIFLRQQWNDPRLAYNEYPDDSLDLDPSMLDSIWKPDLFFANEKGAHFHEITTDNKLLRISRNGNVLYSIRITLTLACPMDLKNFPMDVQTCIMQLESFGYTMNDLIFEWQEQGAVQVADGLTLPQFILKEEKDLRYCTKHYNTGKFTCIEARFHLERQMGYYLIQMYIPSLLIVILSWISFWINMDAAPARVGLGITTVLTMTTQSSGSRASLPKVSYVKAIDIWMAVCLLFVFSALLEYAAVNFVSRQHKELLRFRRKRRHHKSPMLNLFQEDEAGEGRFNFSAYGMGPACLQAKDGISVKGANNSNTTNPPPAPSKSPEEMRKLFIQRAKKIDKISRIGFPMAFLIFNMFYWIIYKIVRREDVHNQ
Method in brief: (§1)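 RNA for hGlyR-α1 (25−50 ng) injected into stage 5−6 Xenopus laevis oocytes held at 17 °C in modified Barth's solution; two-electrode voltage clamp 1−4 days post-injection at −60 mV holding potential. Bath: 96 mM NaCl, 2 mM KCl, 1.8 mM CaCl2, 1 mM MgCl2, 5 mM HEPES, pH 7.0. Compound coapplied with glycine at EC5; potentiation of current scored.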

[2] = target: T2, Glycine receptor subunit alpha-1 (Homo sapiens, UniProt P23415); assay: Potentiation of human GlyR-alpha1 expressed in Xenopus laevis oocytes assessed as induction of glycine-activated currents after 1 to 4 days by two-electrode voltage clamp assay
T2 sequence (P23415 whole entry): T1 sequence (whole entry)
Method in brief: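 hGlyR-α1 RNA (25−50 ng) injected into stage 5−6 Xenopus oocytes, held at 17 °C in modified Barth's solution. Recorded 1−4 days later by two-electrode voltage clamp at −60 mV in 96 mM NaCl, 2 mM KCl, 1.8 mM CaCl2, 1 mM MgCl2, 5 mM HEPES, pH 7.0. Compounds coapplied with glycine at EC5, up to 10 μM. EC50 values also derived.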

[3] = target: T1, Glycine receptor subunit alpha-1 (Homo sapiens); assay: Potentiation of human GlyR-alpha1 expressed in Xenopus laevis oocytes assessed as induction of glycine-activated currents at 1 uM after 1 to 4 days by two-electrode voltage clamp assay relative to control; method in brief: as §1
[4] = target: Neuronal acetylcholine receptor subunit alpha-7 (Homo sapiens) (UniProt P36544); assay: Modulation of human alpha7 nAChR expressed in Xenopus laevis oocytes assessed as effect on acetylcholine-induced currents at 10 uM after 1 to 4 days by two-electrode voltage clamp assay relative to control
Method in brief: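 α7 nAChR RNA (25−50 ng) injected into stage 5−6 Xenopus oocytes, kept at 17 °C in modified Barth's solution. Two-electrode voltage clamp at −60 mV, 1−4 days post-injection. Bath: 96 mM NaCl, 2 mM KCl, 1.8 mM CaCl2, 1 mM MgCl2, 5 mM HEPES, pH 7.0. Compound coapplied with acetylcholine at EC50, used because of fast desensitization.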

Chain of Neuronal acetylcholine receptor subunit alpha-7 (Homo sapiens) (P36544 whole entry): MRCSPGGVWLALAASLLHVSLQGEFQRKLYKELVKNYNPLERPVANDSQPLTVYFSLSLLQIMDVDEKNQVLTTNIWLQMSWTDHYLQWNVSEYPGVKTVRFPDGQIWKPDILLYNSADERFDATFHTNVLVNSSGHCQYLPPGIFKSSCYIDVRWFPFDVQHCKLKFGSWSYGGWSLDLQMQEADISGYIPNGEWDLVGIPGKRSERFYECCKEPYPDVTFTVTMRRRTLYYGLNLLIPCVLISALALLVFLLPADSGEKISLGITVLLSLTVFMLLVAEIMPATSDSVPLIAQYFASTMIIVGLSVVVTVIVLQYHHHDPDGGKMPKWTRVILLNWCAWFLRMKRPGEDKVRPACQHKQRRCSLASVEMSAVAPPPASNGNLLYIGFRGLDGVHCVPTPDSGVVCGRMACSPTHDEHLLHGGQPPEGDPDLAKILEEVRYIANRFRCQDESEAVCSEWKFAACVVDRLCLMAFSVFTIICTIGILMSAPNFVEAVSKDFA

Compound	%max [1] [%]	EC50 [2] [µM]	Activity [3] [%]	Activity [4]
CCCc1nc2c(C)cc(-c3nc4ccccc4n3C)cc2n1Cc1ccc(-c2ccccc2C(=O)O)cc1	210	3.2	120	–
C[C@@H](NCCCc1cccc(C(F)(F)F)c1)c1cccc2ccccc12	210	0.32	182	inactive
COc1ccc(-c2ccc3cc(C(=O)O)ccc3c2)cc1C12CC3CC(CC(C3)C1)C2	260	1.3	172	inactive
CC1=C(CC(=O)O)c2cc(F)ccc2/C1=C\c1ccc([S+](C)[O-])cc1 (centres undefined)	–	0.38	–	inactive
O=C1NCN(c2ccccc2)C12CCN(CCCC(c1ccc(F)cc1)c1ccc(F)cc1)CC2	–	1.2	–	–
COc1cc(OC)c(NC(=O)Nc2cc(C)on2)cc1Cl	103	–	102	–
Cc1nc2c([nH]1)-c1ccccc1N(C(=O)c1ccc(NC(=O)c3ccccc3-c3ccccc3)cc1)CC2	107	–	106	–
COc1ccc(CCN2CCC(Nc3nc4ccccc4n3Cc3ccc(F)cc3)CC2)cc1 [ASTEMIZOLE]	280	4.2	122	–
C=C1CC[C@H](O)C/C1=C/C=C1\CCC[C@]2(C)[C@@H]([C@H](C)CCCC(C)C)CC[C@@H]12 [CHOLECALCIFEROL]	220	0.4	216	inactive
CCCCCc1cc(O)c2c(c1)OC(C)(C)[C@@H]1CCC(C)=C[C@@H]21 [DRONABINOL]	260	1.3	162	–
C[C@]12C=CC(=O)N[C@@H]1CC[C@@H]1[C@@H]2CC[C@]2(C)[C@@H](C(=O)Nc3cc(C(F)(F)F)ccc3C(F)(F)F)CC[C@@H]12 [DUTASTERIDE]	–	0.33	–	inactive
OC(c1cc(C(F)(F)F)nc2c(C(F)(F)F)cccc12)C1CCCCN1 (centres undefined) [MEFLOQUINE]	220	2.5	126	–
O=c1[nH]c2ccccc2n1C1CCN(CCCC(c2ccc(F)cc2)c2ccc(F)cc2)CC1 [PIMOZIDE]	510	1.7	219	inactive
CNC(=O)c1cc(Oc2ccc(NC(=O)Nc3ccc(Cl)c(C(F)(F)F)c3)c(F)c2)ccn1 [REGORAFENIB]	200	1.8	116	–
Cc1nc2n(c(=O)c1CCN1CCC(c3noc4cc(F)ccc34)CC1)CCCC2 [RISPERIDONE]	190	0.32	180	inactive
